# According to ChEMBL document CHEMBL1800057, “Discovery of dual inducible/neuronal nitric oxide synthase (iNOS/nNOS) inhibitor development candidate 4-((2-cyclobutyl-1H-imidazo[4,5-b]pyrazin-1-yl)methyl)-7,8-difluoroquinolin-2(1H)-one (KD7332) part 2: identification of a novel, potent, and selective series of benzimidazole-quinolinone …” (J Med Chem, 2010):
# pEC50, pIC50: −log10 of the molar value. Calls of active or inactive are those of the source.
# What was measured:
# Nitric oxide synthase 1 [1] = biological target: T1, Nitric oxide synthase 1 (Homo sapiens, UniProt P29475); assay: Inhibition of human nNOS expressed in HEK293 cells assessed as inhibition ionomycin induced nitric oxide production at 100 uM incubated for 24 hrs measured after 18 hrs of ionomycin challenge using 2,3-diaminonaphthalene by fluorescence assay; type: cell-based
# [2] = biological target: T2, Nitric oxide synthase, inducible (Homo sapiens, UniProt P35228); assay: Inhibition of human iNOS expressed in HEK293 cells assessed as inhibition of nitric oxide production after 18 hrs using 2,3-diaminonaphthalene by fluorescence assay; type: cell-based
# Method in brief: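 HEK293 cells grown to ~70% confluence in DMEM/10% FBS with pen/strep, transiently transfected with 10 μg human or murine iNOS plasmid plus Fugene 6 for 4 h at 37 °C, 10% CO2. Cells replated at 5e5 cells/mL and dosed with compound at once; 1400W (100 μM final) as positive control. After 18 h, DAN (10 μg/mL final) in HCl (0.1 N final) added for 20 min at room temperature. Fluorescence read after NaOH (0.12 N final).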
# Nitric oxide synthase 1 [3] = biological target: T1, Nitric oxide synthase 1; assay: Inhibition of human nNOS expressed in HEK293 cells assessed as inhibition ionomycin induced nitric oxide production incubated for 24 hrs measured after 18 hrs of ionomycin challenge using 2,3-diaminonaphthalene by fluorescence assay; type: cell-based
# Method in brief: (§1)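 HEK293 cells transfected for 4 h at 37 °C with human nNOS (10 μg) or human eNOS (15 μg) plasmid (Fugene 6, 3:1). Cells replated at 5e5 cells/mL and dosed with compound at once; SEITU (100 μM final) as positive control. After 24 h, cells activated with A23187 (83 nM final) for eNOS or ionomycin (30 μM final) for nNOS. NO read 18 h later as nitrite-DAN fluorescence.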
# Nitric oxide synthase 3 = biological target: T3, Nitric oxide synthase 3 (Homo sapiens, UniProt P29474); assay: Inhibition of human eNOS expressed in HEK293 cells assessed as inhibition A23187 induced nitric oxide production incubated for 24 hrs measured after 18 hrs of […] challenge using 2,3-diaminonaphthalene by fluorescence assay; type: cell-based; method in brief: as §1
# T3 sequence (P29474 whole entry): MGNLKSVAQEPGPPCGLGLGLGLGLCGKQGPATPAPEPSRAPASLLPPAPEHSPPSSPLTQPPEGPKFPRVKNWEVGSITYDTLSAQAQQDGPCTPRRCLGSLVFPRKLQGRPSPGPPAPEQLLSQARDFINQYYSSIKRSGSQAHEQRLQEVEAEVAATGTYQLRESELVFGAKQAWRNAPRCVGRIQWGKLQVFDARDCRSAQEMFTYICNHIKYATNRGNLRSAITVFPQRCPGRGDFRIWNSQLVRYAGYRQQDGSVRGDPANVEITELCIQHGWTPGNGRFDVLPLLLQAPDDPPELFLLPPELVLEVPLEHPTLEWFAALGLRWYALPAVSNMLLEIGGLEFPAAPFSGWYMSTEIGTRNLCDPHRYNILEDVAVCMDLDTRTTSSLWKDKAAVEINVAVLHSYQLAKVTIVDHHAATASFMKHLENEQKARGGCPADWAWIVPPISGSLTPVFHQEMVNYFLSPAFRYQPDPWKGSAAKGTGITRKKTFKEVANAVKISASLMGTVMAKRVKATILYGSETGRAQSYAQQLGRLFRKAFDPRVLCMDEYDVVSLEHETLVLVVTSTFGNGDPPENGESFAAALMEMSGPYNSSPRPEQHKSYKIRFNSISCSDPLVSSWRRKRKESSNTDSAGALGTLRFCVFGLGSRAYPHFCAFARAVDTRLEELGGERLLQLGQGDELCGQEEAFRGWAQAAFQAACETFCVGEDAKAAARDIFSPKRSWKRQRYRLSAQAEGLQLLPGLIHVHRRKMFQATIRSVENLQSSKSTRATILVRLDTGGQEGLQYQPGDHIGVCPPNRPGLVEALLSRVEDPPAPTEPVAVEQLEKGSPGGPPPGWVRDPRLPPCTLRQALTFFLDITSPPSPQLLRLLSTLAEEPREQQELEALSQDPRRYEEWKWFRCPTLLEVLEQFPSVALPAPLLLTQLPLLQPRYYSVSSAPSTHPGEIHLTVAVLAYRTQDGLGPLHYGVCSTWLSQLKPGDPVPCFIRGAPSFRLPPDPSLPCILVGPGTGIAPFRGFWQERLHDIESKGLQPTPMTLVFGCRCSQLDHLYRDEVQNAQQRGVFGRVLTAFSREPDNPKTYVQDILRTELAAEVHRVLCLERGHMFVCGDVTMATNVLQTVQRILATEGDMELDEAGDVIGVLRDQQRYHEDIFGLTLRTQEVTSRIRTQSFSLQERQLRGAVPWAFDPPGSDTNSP
# Liver = assay: Half life in mouse liver microsomes assessed as formation of oxidation product and glucuronide conjugate; type: ADME, Microsome
# Method in brief: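 Mouse liver microsomes run under combined phase I oxidation and phase II glucuronide conjugation; half-life reported in minutes.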
# Homo sapiens [4] = species: Homo sapiens; assay: Ratio of IC50 for human eNOS to EC50 for human iNOS
# Homo sapiens [5] = species: Homo sapiens; assay: Ratio of IC50 for human nNOS to EC50 for human iNOS
# [6] = biological target: T4, Nitric oxide synthase 3 (Homo sapiens) (UniProt P29474); assay: Inhibition of human eNOS expressed in HEK293 cells assessed as inhibition A23187 induced nitric oxide production at 100 uM incubated for 24 hrs measured after 18 hrs of […] challenge using 2,3-diaminonaphthalene by fluorescence assay; type: cell-based
# T4 sequence (whole entry): T3 sequence (P29474 whole entry)
# Mus musculus [7] = assay: Antiallodynic activity against von Frey hair mechanically stimulated neuropathic pain in mouse Chung model of neuropathic pain assessed as attenuation of tactile allodynia at 30 mg/kg, po; type: functional, organism-based; parameters: dose 30 mg/kg
# Method in brief: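 Spinal nerve ligation (Chung) surgery done under isoflurane anaesthesia (5% induction, 2-3% maintenance). Only mice with baseline 50% withdrawal threshold ~0.2-0.3 g at days 5-10 after surgery were included. Von Frey filaments applied for 10 s each; 50% threshold calculated by Dixon up-down method. Compound given po at 30 mg/kg, and also 30 mg/kg BID for four days.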
# Mus musculus [8] = assay: Antiallodynic activity against von Frey hair mechanically stimulated neuropathic pain in mouse Chung model of neuropathic pain assessed as attenuation of tactile allodynia at 30 mg/kg, po bid for 4 days; type: functional, organism-based; parameters: dose 30 mg/kg
# Method in brief: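 Spinal nerve ligation in mice under isoflurane (5% induction, 2-3% maintenance). Von Frey filaments pressed on the paw for up to 10 s. 50% withdrawal threshold derived by Dixon's up-down method. Only mice with baseline thresholds of ~0.2-0.3 g between 5 and 10 days post-surgery were included. Dosing was oral.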
# Rhesus monkey = assay: Inhibition of capsaicin-induced thermal hyperalgesia in rhesus monkey model; type: functional, organism-based; conditions: Macaca mulatta
# [9] = Plasma clearance in mouse at 1 mg/kg, iv and 10 mg/kg, po; type: ADME, organism-based
# [10] = Volume of distribution at steady state in mouse at 1 mg/kg, iv and 10 mg/kg, po; type: ADME, organism-based; conditions: in vivo, read-out: Vdss
# [11] = Cmax in mouse at 1 mg/kg, iv and 10 mg/kg, po; type: ADME, organism-based; conditions: in vivo
# [12] = Half life in mouse at 1 mg/kg, iv and 10 mg/kg, po; type: ADME, organism-based; conditions: in vivo
# [13] = Oral bioavailability in mouse at 10 mg/kg; type: ADME, organism-based; conditions: in vivo
# Homo sapiens [14] = species: Homo sapiens; assay: Selectivity for human iNOS over human eNOS
# Method in brief: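 Ratio of EC₅₀ values from transiently transfected HEK293 cells. iNOS: plasmid, 18 h with compound, 1400W control, n = 8/point. eNOS: 15 μg human eNOS plasmid, 24 h with compound at 37 °C, then A23187 (83 nM final) for 18 h, SEITU (100 μM final) control, n = 3/point. NO read by DAN fluorescence; each EC₅₀ from three runs of 10-point curves.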
# [15] = biological target: T2, Nitric oxide synthase, inducible; assay: Inhibition of human iNOS
# Method in brief: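 HEK293 cells grown to about 70% confluence in DMEM with 10% FBS and pen/strep, then transiently transfected with human iNOS plasmid using Fugene 6 for 4 h at 37 °C, 10% CO₂. Cells replated at 5e5 cells/mL and treated at once with compound; 1400W (100 μM final) as positive control. After 18 h, NO read as DAN-nitrite fluorescence. EC₅₀ from three runs, 10-point curves, n = 8/point.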
# [16] = Plasma clearance in mouse; type: ADME, organism-based
# [17] = Half life in mouse; type: ADME, organism-based; conditions: in vivo
# T2 sequence (P35228 whole entry): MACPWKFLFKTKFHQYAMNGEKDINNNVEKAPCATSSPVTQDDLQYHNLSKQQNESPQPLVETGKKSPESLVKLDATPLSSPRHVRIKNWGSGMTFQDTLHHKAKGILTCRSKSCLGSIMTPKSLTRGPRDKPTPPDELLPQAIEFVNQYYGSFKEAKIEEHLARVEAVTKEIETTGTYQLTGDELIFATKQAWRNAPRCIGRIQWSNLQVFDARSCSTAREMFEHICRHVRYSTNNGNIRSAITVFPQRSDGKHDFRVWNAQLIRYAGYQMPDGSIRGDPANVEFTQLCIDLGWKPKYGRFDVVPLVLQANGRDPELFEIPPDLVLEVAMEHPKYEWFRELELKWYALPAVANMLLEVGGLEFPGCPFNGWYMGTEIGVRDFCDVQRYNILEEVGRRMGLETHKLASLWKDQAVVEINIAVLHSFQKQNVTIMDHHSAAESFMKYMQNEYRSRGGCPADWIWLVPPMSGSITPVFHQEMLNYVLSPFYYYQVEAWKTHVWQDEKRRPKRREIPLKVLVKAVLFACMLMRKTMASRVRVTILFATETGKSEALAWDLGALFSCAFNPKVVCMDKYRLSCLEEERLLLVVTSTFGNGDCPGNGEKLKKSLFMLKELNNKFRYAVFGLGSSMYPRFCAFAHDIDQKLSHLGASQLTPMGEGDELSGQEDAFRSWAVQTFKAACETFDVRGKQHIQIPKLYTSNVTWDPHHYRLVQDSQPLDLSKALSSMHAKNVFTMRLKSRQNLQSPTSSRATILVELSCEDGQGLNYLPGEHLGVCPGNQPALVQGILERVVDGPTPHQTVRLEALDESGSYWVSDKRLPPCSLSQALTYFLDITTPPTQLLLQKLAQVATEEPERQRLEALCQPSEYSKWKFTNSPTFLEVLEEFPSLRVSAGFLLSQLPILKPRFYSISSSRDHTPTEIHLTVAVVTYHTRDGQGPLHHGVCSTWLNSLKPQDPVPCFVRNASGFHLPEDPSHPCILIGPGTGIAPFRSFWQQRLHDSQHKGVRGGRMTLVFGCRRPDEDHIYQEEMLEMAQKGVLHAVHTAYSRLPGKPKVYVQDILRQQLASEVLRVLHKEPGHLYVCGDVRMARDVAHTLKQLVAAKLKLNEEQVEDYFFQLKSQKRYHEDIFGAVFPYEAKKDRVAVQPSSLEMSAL
# T1 sequence (P29475 whole entry): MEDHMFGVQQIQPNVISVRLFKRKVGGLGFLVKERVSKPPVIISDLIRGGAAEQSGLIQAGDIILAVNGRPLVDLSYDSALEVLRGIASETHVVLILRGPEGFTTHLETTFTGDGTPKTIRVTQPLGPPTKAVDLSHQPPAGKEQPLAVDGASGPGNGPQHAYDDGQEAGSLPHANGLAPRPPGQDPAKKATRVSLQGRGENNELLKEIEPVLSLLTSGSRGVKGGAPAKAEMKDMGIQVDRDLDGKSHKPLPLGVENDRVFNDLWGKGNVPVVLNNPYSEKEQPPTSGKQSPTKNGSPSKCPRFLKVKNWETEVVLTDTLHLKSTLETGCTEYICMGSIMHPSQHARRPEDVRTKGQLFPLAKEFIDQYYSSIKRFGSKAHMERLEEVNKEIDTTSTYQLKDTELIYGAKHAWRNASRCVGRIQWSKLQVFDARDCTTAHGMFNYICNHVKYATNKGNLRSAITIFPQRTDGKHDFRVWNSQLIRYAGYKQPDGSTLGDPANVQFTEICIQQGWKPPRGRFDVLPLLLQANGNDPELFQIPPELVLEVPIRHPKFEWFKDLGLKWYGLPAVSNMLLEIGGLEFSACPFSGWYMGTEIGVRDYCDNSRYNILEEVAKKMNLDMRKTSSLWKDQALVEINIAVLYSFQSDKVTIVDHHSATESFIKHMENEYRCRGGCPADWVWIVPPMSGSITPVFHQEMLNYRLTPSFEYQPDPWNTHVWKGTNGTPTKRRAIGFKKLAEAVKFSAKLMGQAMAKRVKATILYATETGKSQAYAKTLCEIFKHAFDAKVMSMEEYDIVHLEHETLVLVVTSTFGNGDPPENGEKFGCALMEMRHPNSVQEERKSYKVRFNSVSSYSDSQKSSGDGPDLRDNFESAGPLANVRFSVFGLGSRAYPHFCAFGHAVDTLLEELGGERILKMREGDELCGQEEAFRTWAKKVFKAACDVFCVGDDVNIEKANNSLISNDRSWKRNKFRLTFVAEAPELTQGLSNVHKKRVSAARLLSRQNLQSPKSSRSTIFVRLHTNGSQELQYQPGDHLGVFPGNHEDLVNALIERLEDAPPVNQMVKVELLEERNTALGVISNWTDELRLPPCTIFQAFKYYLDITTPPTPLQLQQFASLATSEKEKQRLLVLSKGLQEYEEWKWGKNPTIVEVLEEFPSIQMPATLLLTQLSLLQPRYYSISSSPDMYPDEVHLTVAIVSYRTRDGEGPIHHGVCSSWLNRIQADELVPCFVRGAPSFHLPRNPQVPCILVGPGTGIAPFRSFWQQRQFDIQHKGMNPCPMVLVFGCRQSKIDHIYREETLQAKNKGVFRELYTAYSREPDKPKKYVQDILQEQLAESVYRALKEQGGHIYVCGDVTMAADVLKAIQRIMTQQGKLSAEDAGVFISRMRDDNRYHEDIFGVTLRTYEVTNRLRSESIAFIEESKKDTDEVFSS
inhibition (Nitric oxide synthase 1 [1]) [%],pEC50 [2],pEC50 (Nitric oxide synthase 1 [3]),pEC50 (Nitric oxide synthase 3),t1/2 (Liver) [min],Ratio EC50 (Homo sapiens [4]),Ratio EC50 (Homo sapiens [5]),inhibition [6] [%],clearance [9] [mL/min/kg],Vd [10] [L/kg],Cmax [11] [ng/mL],half-life [12] [min],bioavailability [13] [%],Selectivity ratio (Homo sapiens [14]),pIC50 [15],clearance [16] [mL/min/kg],half-life [17] [min],SMILES,Activity (Mus musculus [7]),Activity (Mus musculus [8]),inhibition (Rhesus monkey)
< 50,4.32,< 4.00,< 4.00,> 120,> 2,> 2,< 50,,,,,,,,,,CC(C)(C)c1nc2ccccc2n1Cc1cc(=O)[nH]c2c(F)c(F)ccc12,,,
,,,,,180,3.3,,,,,,,,,,,O=c1cc(Cn2c(C3CCC3)nc3nccnc32)c2ccc(F)c(F)c2[nH]1,Active,Active,Active
,,,,,,,,> 100,1.6,1400,12,7,> 2000,7.96,> 100,12,Cc1ncsc1C(=O)N(Cc1cc(=O)[nH]c2c(F)cccc12)c1cccc(Cl)c1,,,
